Measurements from ChEMBL document CHEMBL4052589, “Discovery of Imidazo[1,2-a]pyridine Ethers and Squaramides as Selective and Potent Inhibitors of Mycobacterial Adenosine Triphosphate (ATP) Synthesis” (J Med Chem, 2017).

Test system: Mycobacterium tuberculosis
Assay: Induction of membrane damage in Mycobacterium bovis BCG after 60 mins by DiOC2 probe-based fluorescence assay
Assay type: functional
Conditions: variant bovis BCG, 1 h
How it was run: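 Cell-based assay. Mid-log phase BCG culture was pre-loaded with DiOC2 before compound exposure. Fluorescence was read as the red-shifted emission at 600 nm, which tracks membrane potential. CCCP served as the positive control, and IC50 was derived.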

Compound	IC50 [µM]
c1ccc(OCCCOc2c(-c3ccccc3)nc3ccccn23)cc1	> 100
O=c1c(NCc2ccccn2)c(-c2ccc(N3CCOCC3)cc2)c1=O	> 100
Cc1ccc2nc(-c3ccc(F)cc3)c(OCCCNc3ccc(F)c(C)c3)n2c1	> 100
O=c1c(NCc2cnccn2)c(-c2ccc(N3CCOCC3)cc2)c1=O	> 100
Cc1ccc2nc(-c3ccc(F)cc3)c(OCCCNc3ccc(F)c(C)n3)n2c1	> 100
Cc1ccc2nc(-c3ccccc3)c(OCCCOc3ccccc3)n2c1	> 100
